Results from ChEMBL document CHEMBL1955747, “Maximizing lipophilic efficiency: the use of Free-Wilson analysis in the design of inhibitors of acetyl-CoA carboxylase” (J Med Chem, 2012).
≈ marks a conversion by molar mass, not a printed value.

Key:
[1] = Intrinsic clearance in human liver microsomes; type: ADME, Microsome; conditions: read-out: CLH
[2] = Aqueous solubility at pH 7.4; type: physicochemical; conditions: buffer
Acetyl-CoA carboxylase 1 = Acetyl-CoA carboxylase 1 (Rattus norvegicus, UniProt P11497); experiment: Inhibition of rat liver Acetyl-CoA carboxylase 1 using acetyl-CoA as substrate preincubated for 10 mins prior substrate addition measured after 20 mins by luminescence counting
Summary of the method: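 Each IC50 comes from single-point inhibition data run in triplicate. The reported value is the arithmetic mean of at least three independent replicates ± SEM.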

Acetyl-CoA carboxylase 2 = Acetyl-CoA carboxylase 2 (Homo sapiens, UniProt O00763); experiment: Inhibition of human Acetyl-CoA carboxylase 2 expressed in CHO cells after 1 hr by fluorescence assay; type: cell-based
Chain of Acetyl-CoA carboxylase 2 (O00763 whole entry): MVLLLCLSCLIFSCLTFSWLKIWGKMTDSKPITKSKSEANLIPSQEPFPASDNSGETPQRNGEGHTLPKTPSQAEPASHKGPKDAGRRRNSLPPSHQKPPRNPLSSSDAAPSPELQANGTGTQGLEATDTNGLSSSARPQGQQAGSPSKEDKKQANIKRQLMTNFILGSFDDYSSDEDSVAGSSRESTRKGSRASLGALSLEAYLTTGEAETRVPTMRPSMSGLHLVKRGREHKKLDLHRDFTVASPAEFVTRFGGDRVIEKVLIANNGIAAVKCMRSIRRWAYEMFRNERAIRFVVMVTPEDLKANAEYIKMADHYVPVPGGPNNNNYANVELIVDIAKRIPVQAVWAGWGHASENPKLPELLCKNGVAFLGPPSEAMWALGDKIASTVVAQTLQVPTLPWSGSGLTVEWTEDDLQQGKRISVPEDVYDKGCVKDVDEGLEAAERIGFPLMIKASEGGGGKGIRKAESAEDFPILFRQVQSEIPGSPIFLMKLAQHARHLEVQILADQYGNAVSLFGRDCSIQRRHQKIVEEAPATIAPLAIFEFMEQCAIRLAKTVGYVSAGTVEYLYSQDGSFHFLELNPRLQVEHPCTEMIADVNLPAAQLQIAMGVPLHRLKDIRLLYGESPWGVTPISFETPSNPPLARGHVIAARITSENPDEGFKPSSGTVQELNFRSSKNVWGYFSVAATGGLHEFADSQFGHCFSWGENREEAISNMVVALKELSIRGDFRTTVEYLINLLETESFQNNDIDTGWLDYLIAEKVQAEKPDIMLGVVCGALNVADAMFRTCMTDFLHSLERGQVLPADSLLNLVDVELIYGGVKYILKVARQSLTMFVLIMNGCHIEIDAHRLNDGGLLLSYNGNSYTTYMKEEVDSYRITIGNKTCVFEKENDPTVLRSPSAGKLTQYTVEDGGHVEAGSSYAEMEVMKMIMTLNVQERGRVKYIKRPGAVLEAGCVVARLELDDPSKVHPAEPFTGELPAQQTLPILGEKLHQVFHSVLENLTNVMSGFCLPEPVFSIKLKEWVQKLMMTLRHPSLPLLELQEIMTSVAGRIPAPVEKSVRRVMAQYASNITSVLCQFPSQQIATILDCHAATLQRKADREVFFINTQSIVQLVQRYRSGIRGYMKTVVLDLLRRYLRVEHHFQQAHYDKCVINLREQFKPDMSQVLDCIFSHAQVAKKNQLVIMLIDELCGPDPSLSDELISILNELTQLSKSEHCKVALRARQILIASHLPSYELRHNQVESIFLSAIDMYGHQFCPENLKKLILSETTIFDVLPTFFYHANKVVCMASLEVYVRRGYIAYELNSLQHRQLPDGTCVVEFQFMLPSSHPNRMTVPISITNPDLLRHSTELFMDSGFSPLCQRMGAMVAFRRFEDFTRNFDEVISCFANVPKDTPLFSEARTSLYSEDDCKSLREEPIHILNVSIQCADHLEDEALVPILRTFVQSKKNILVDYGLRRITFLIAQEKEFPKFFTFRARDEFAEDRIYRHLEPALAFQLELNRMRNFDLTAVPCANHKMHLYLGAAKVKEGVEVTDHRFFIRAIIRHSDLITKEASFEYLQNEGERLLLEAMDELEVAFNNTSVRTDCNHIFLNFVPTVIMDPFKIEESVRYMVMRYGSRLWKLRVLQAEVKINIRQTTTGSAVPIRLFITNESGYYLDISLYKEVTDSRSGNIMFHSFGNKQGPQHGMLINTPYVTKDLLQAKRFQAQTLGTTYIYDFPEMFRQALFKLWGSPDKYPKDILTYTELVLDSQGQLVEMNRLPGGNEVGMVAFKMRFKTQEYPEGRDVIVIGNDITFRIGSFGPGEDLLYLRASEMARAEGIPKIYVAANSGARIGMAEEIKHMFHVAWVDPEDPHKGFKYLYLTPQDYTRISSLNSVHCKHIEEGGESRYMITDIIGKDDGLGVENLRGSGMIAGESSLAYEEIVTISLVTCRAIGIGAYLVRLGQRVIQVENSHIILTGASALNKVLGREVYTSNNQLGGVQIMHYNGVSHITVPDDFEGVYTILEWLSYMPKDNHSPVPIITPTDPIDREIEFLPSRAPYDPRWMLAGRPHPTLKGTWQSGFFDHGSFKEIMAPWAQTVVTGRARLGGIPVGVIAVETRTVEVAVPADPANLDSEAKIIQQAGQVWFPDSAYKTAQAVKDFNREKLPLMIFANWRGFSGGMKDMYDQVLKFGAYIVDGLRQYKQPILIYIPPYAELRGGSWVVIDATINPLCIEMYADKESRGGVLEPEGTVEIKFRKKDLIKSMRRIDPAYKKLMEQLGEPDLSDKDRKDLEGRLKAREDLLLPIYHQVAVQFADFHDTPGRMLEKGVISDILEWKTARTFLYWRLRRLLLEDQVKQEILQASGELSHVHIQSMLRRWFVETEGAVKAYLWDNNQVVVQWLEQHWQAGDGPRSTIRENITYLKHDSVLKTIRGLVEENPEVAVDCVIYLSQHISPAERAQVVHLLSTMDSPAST

[3] = Plasma clearance in po dosed Sprague-Dawley rat; type: ADME, organism-based
[4] = Oral bioavailability in Sprague-Dawley rat; type: ADME, organism-based; conditions: in vivo
[5] = Half life in po dosed Sprague-Dawley rat; type: ADME, organism-based; conditions: in vivo
Rattus norvegicus [6] = experiment: Volume of distribution at steady state in po dosed Sprague-Dawley rat; type: ADME, organism-based; conditions: in vivo
Rattus norvegicus [7] = experiment: Antidiabetic activity in po dosed Sprague-Dawley rat assessed as inhibition of malonyl-CoA production in quadriceps after 2 hrs by LC-MS analysis; type: functional
Rattus norvegicus [8] = experiment: Antidiabetic activity in Sprague-Dawley rat assessed as inhibition of malonyl-CoA production in liver at 50 mg/kg, po after 2 hrs by LC-MS analysis; type: functional
[9] = Fraction unbound in Sprague-Dawley rat plasma; type: ADME, cell-free
[10] = Permeability across dog RRCK cells; type: ADME, cell-based, Canis lupus familiaris, MDCKII-LE; conditions: MDCK, read-out: permeability
Rattus norvegicus [11] = experiment: Antidiabetic activity in Sprague-Dawley rat assessed as inhibition of malonyl-CoA production in quadriceps at 50 mg/kg, po after 2 hrs by LC-MS analysis; type: functional
Rattus norvegicus [12] = experiment: Antidiabetic activity in po dosed Sprague-Dawley rat assessed as inhibition of malonyl-CoA production in liver after 2 hrs by LC-MS analysis; type: functional
[13] = Aqueous solubility at pH 6.5; type: physicochemical; conditions: buffer

| SMILES | IC50 (Acetyl-CoA carboxylase 1) [nM] | IC50 (Acetyl-CoA carboxylase 2) [nM] | further results |
| --- | --- | --- | --- |
| Cc1cc2c(cc1C)C(=O)CC1(CCN(C(=O)c3cc(C)c4[nH]ncc4c3)CC1)O2 | – | – | CLint scaled [1]: 68 mL/min/kg; solubility [2]: 19 µM (≈ 7.67 µg/mL) |
| Cn1ncc2ccc(C(=O)N3CCC4(CC3)CC(=O)c3nn(C(C)(C)C)cc3O4)cc21 | 13 | 21 | CLint scaled [1]: 13.1 mL/min/kg |
| CC(C)(C)n1cc2c(n1)C(=O)CC1(CCN(C(=O)c3ccc4nc[nH]c4c3)CC1)O2 | 17 | – | CL/F [3]: 26 mL/min/kg; CLint scaled [1]: < 8 mL/min/kg; bioavailability [4]: 50%; half-life [5]: 4.2 h; Vdss (Rattus norvegicus [6]): 2.3 L/kg; ED50 (Rattus norvegicus [7]): 2.6 mg/kg; Imax (Rattus norvegicus [8]): 78%; fraction unbound [9]: 0.55; Papp [10]: 10.9 ×10⁻⁶ cm/s; Imax (Rattus norvegicus [11]): 75%; ED50 (Rattus norvegicus [12]): 1.6 mg/kg; solubility [13]: 300 µM (≈ 122 µg/mL) |
| CCn1nc2c(c1C)OC1(CCN(C(=O)c3ccc4[nH]nc(C)c4c3)CC1)CC2=O | 29 | 42 | – |
| CCn1nc2c(c1C)OC1(CCN(C(=O)c3cc(C)c4[nH]nc(C)c4c3)CC1)CC2=O | 12 | 13 | – |
| CCc1n[nH]c2ccc(C(=O)N3CCC4(CC3)CC(=O)c3nn(CC)c(C)c3O4)cc12 | 36 | – | – |
| CCc1cc(C(=O)N2CCC3(CC2)CC(=O)c2nn(CC)c(C)c2O3)cc2cn[nH]c12 | 31 | 37 | – |
| CCOc1cc(C(=O)N2CCC3(CC2)CC(=O)c2nn(CC)c(C)c2O3)cc2c(C)n[nH]c12 | 11.5 | – | – |
| CCn1nc2c(c1C)OC1(CCN(C(=O)c3ccc4[nH]ncc4c3)CC1)CC2=O | 100 | 92 | – |
| CCn1nc2c(c1C)OC1(CCN(C(=O)c3cc(C)c4nc[nH]c4c3)CC1)CC2=O | 49 | 80 | – |
| CCn1nc2c(c1C)OC1(CCN(C(=O)c3cc(C)c4nc(C)[nH]c4c3)CC1)CC2=O | 34 | 56 | – |
| Cc1n[nH]c2c(C)cc(C(=O)N3CCC4(CC3)CC(=O)c3nn(C(C)C)cc3O4)cc12 | 12 | 14 | CLint scaled [1]: < 8 mL/min/kg |
| Cc1n[nH]c2c(C)cc(C(=O)N3CCC4(CC3)CC(=O)c3nn(C5CCOC5)c(C)c3O4)cc12 (configuration not stated) | – | – | CLint scaled [1]: 23.1 mL/min/kg |
| Cc1cc(C(=O)N2CCC3(CC2)CC(=O)c2nn(C(C)(C)C)cc2O3)cc2[nH]cnc12 | 9.6 | 7.4 | CLint scaled [1]: 12.4 mL/min/kg |
| Cc1nc2c(C)cc(C(=O)N3CCC4(CC3)CC(=O)c3nn(C(C)(C)C)cc3O4)cc2[nH]1 | – | 6.6 | CLint scaled [1]: 15.1 mL/min/kg |

Further lines, with some results ahead:

| IC50 (Acetyl-CoA carboxylase 1) [nM] | IC50 (Acetyl-CoA carboxylase 2) [nM] | SMILES | further results |
| --- | --- | --- | --- |
| 46 | 63 | Cc1cc(C(=O)N2CCC3(CC2)CC(=O)c2nn(C4CCCCC4)cc2O3)cc2cn[nH]c12 | – |
| 370 | 650 | Cc1cc(C(=O)N2CCC3(CC2)CC(=O)c2nn(C)cc2O3)cc2cn[nH]c12 | – |
| 280 | 470 | Cc1cc(C(=O)N2CCC3(CC2)CC(=O)c2nn(C)c(C)c2O3)cc2cn[nH]c12 | – |
| 62 | 63 | CCn1cc2c(n1)C(=O)CC1(CCN(C(=O)c3cc(C)c4[nH]ncc4c3)CC1)O2 | – |
| – | 37 | CCn1nc2c(c1C)OC1(CCN(C(=O)c3cc(C)c4[nH]ncc4c3)CC1)CC2=O | – |
| – | 45 | CCCn1cc2c(n1)C(=O)CC1(CCN(C(=O)c3cc(C)c4[nH]ncc4c3)CC1)O2 | – |
| – | 23 | Cc1cc(C(=O)N2CCC3(CC2)CC(=O)c2nn(C(C)C)cc2O3)cc2cn[nH]c12 | – |
| 260 | – | Cc1cc(C(=O)N2CCC3(CC2)CC(=O)c2nn(Cc4ccccc4)cc2O3)cc2cn[nH]c12 | – |
| – | 14 | Cc1cc(C(=O)N2CCC3(CC2)CC(=O)c2nn(C4CCC4)cc2O3)cc2cn[nH]c12 | – |
| – | 9.4 | Cc1cc(C(=O)N2CCC3(CC2)CC(=O)c2nn(C4CCCC4)cc2O3)cc2cn[nH]c12 | – |
| 7 | 6.9 | Cc1cc(C(=O)N2CCC3(CC2)CC(=O)c2nn(C(C)(C)C)cc2O3)cc2cn[nH]c12 | – |
